For 37 sequences, Tm and folding enthalpy results are on record in the array DNA melting data of Ke et al. (doi:10.1101/2024.01.08.574731).

A short description of series [1]: melting temperature; fluorescence melt of hairpins on a sequencing array, two-state fit, raised by 9.35 °C to match UV melts. The following applies: sodium 0.088 M. In a few lines:
(§1)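 Two-state fits, bootstrapped, provided melting temperature and folding enthalpy from Cy3 fluorescence normalised to pre-quench Cy3 and to control constructs. Library hairpins with annealed Cy3 and quencher oligos were imaged on a sequenced MiSeq flow cell in 50 mM Na-HEPES pH 8.0, 25 mM NaCl, at 2.5 °C intervals up to 60 °C. Four replicates were combined with inverse-variance weighting. A 9.35 °C upward shift was applied to fitted temperatures to match UV melts.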

Series [2] in a line: folding enthalpy; higher = less favourable; fluorescence melt of hairpins on a sequencing array, two-state fit. The following applies: sodium 0.088 M. In a few lines: as §1

GGGGTCCCGAAAGGGCCC (((..(((....)))))): the Tm in series [1] worked out at 65.3 °C. Further, the folding enthalpy in series [2] was -60.9 kJ/mol.

On to GGAGTTCGAAAGAATCC (((.(((....)))))), for which, in series [1], the Tm came out at 33.5 °C. Besides, the folding enthalpy in series [2] is -73.3 kJ/mol.

Consider GATCCGTATCCGGATC ((((((....)))))), for which the Tm in series [1] was 58.2 °C. The folding enthalpy in series [2] is -163 kJ/mol.

Turning to GGTCGCCCGAAAGGGACC (((..(((....)))))), in series [1], the Tm was found to be 45.1 °C. In addition, the folding enthalpy in series [2] is -66.3 kJ/mol.

In the case of GATCTTCCCCAAGATC ((((((....)))))), in series [1], the Tm was determined as 41.6 °C. Also, the folding enthalpy in series [2] is -147 kJ/mol.

As to GGACAGGGAAACCTGTCC (((((((....))))))), the Tm in series [1] was 68.3 °C. Further, the folding enthalpy in series [2] is -157 kJ/mol.

As for GGAGAGCCGAAAGGCTCC (((..(((....)))))), the Tm in series [1] came to 43.3 °C. The folding enthalpy in series [2] was -29 kJ/mol.

CGGAGCGGAAACGCCCG (((.(((....)))))): the Tm in series [1] amounted to 55.6 °C. For the same sequence, the folding enthalpy in series [2] was -128 kJ/mol.

In the case of GCCCCGGGAAACCGAGGC (((.(((....))).))), in series [1], the Tm came to 54.1 °C. Further, the folding enthalpy in series [2] is -124 kJ/mol.

Turning to GATCCCGAAGGGGATC ((((((....)))))), the Tm in series [1] came out at 65.5 °C. The folding enthalpy in series [2] is -82.4 kJ/mol.

In the case of GATCTTCCAAAGATC ((((((...)))))), the Tm in series [1] was determined as 43.2 °C. Besides, the folding enthalpy in series [2] is -115 kJ/mol.

As for GCTCATGCGAAAGCAAGC (((..(((....)))))), in series [1], the Tm was determined as 35 °C. Besides, the folding enthalpy in series [2] was -45.4 kJ/mol.

Turning to GATCTCCAGAGAGATC ((((((....)))))), the Tm in series [1] stood at 52 °C. The folding enthalpy in series [2] is -162 kJ/mol.

For the sequence GACCAGAAATGGTC (((((....))))), the Tm in series [1] worked out at 51.2 °C. Besides, in series [2], the folding enthalpy is -139 kJ/mol.

Consider GACGGCCGAAAGGCAGTC (((.(((....))).))), for which, in series [1], the Tm was 68.8 °C. The folding enthalpy in series [2] was -110 kJ/mol.

Regarding GATCAATGGGTTGATC ((((((....)))))), in series [1], the Tm was found to be 48.3 °C. The folding enthalpy in series [2] is -148 kJ/mol.

In the case of GAACGACGAAAGTCTTTC (((.(((....))).))), the Tm in series [1] stood at 39.3 °C. In addition, the folding enthalpy in series [2] is -102 kJ/mol.

In the case of GTGAACGAAAGTTGTCAC ((((((....)))..))), the Tm in series [1] is 27.9 °C. For the same sequence, in series [2], the folding enthalpy was -91 kJ/mol.

Regarding GAGCACACGAAAGTGCTC (((..(((....)))))), the Tm in series [1] is 57.8 °C. In addition, the folding enthalpy in series [2] was -140 kJ/mol.

For the sequence GCCGAGCGAAAGCACCGC ((.(.((....)).).)), the Tm in series [1] is 38.5 °C. Also, the folding enthalpy in series [2] is -58.9 kJ/mol.

In the case of GCAGGTACGAAAGTATGC (((..(((....)))))), the Tm in series [1] is 33.9 °C. Besides, in series [2], the folding enthalpy is -75.4 kJ/mol.

With GGTCAGCCGAAAGGCACC (((..(((....)))))), in series [1], the Tm stood at 38.3 °C. Also, in series [2], the folding enthalpy was -47.6 kJ/mol.

Consider GGCAGCGAAAGCTAGCC ((((((....))).))), for which the Tm in series [1] came out at 62 °C. The folding enthalpy in series [2] is -138 kJ/mol.

For GTTACACGAAAGTGGAAC (((.(((....))).))), the Tm in series [1] is 56.7 °C. Besides, in series [2], the folding enthalpy is -154 kJ/mol.

Consider GTCTGTGGAAACGCAGAC (((((.(....).))))), for which the Tm in series [1] was 53.8 °C. In addition, the folding enthalpy in series [2] is -201 kJ/mol.

Consider GGAGGAGGAAACTCCCCC ((.((((....)))).)), for which the Tm in series [1] stood at 41.8 °C. Also, in series [2], the folding enthalpy is -73.7 kJ/mol.

Regarding GCTTAACGAAAGTTAGC (((.(((....)))))), the Tm in series [1] turned out to be 44.9 °C. For the same sequence, in series [2], the folding enthalpy was -90.8 kJ/mol.

As for GGGTATCGAAAGATCCCC (((.(((....))).))), in series [1], the Tm worked out at 50.2 °C. Moreover, in series [2], the folding enthalpy is -95.1 kJ/mol.

As for GCAAAGCGAAAGCAATGC (((..((....))..))), in series [1], the Tm was 34.5 °C. The folding enthalpy in series [2] was -50.8 kJ/mol.

Consider GATCTGGTCTCAGATC ((((((....)))))), for which the Tm in series [1] amounted to 53 °C. Moreover, the folding enthalpy in series [2] is -180 kJ/mol.

With GATCCGGGGGCGGATC ((((((....)))))), the Tm in series [1] is 60.1 °C. For the same sequence, the folding enthalpy in series [2] was -160 kJ/mol.

On to GCCCCAACGAAAGTTGGC (((..(((....)))))), for which the Tm in series [1] was determined as 38.7 °C. Moreover, the folding enthalpy in series [2] was -24.5 kJ/mol.

In the case of GAGCCGCCGAAAGGCCTC (((..(((....)))))), in series [1], the Tm is 33.1 °C. Moreover, the folding enthalpy in series [2] is -37.4 kJ/mol.

Turning to GCTGTGCGAAAGCGCGGC ((.(.((....)).).)), the Tm in series [1] was 66.6 °C. Also, the folding enthalpy in series [2] is -106 kJ/mol.

GCTTAAGCGAAAGCTAGC (((..(((....)))))): the Tm in series [1] stood at 40.5 °C. For the same sequence, in series [2], the folding enthalpy is -73.6 kJ/mol.

In the case of GTGTAAGGAAACCTACAC (((((.(....).))))), the Tm in series [1] worked out at 38.1 °C. The folding enthalpy in series [2] is -128 kJ/mol.

In the case of GGACCCGAAAGGGAGTCC ((((((....)))..))), the Tm in series [1] is 49.9 °C. Also, the folding enthalpy in series [2] was -87.3 kJ/mol.
